From PubChem
KCNQ1 pot – human KCNQ1 channel potentiation or activation; 0.35% of 310,000 active; P51787; CHO-K1 KCNQ1, thallium flux FluxOR fluorescence; hits give high values; B-score at 10 µM;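 active means fluorescence ratio B-score, a plate-corrected score, at least three library SD, with initial intensity B-score within 5 SD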
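Medium – assay buffer, equal DMSO in all wells · Material – CHO-K1 cell line with stable KCNQ1 potassium channel expression · Signal – kinetic FluxOR thallium fluorescence, 10-s 1-Hz baseline, 110-s post-stimulus read · Compound – single concentration per compound, DMSO matched to controls · Schedule – 37 °C overnight plating, 90-min dark dye load, 20-min compound pretreatment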
KCNK9 inh – inhibitors of human KCNK9 two-pore domain potassium channel. AID 488922. 1.2% of 310,000 active. HEK293 KCNK9, FluxOR thallium flux fluorescence; hits give low values. Q9NPC2. B-score at 10 µM;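 active means ratio B-score over 3 SD below the library mean, with starting fluorescence within 5 SD of its mean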;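 further: negative B-score means less thallium flux so channel inhibition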
Target sequence (Q9NPC2 whole entry, looked up, the tested form may be a part): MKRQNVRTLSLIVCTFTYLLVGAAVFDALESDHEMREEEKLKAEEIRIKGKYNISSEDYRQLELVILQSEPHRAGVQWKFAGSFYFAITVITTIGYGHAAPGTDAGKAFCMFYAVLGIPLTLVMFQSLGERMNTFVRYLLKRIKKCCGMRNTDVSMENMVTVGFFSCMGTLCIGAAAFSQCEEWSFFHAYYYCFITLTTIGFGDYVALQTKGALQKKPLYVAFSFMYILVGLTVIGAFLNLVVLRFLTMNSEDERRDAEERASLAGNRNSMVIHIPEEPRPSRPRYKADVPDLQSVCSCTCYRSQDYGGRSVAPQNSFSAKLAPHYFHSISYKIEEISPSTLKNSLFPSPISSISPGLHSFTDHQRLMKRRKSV
KCNK3 block – human KCNK3 channel inhibition, primary screen; CHO-KCNK3 thallium flux, FluxOR fluorescence; hits give low values; 0.84% of 340,000 active; B-score at 10 µM; O14649;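 active means B-score under library mean minus 4 SD, starting fluorescence ratio at most library mean plus 5 SD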;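 further: more negative B-score means stronger inhibition of thallium flux through KCNK3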
KCNQ1 block – blocks the human KCNQ1 potassium channel | P51787 | CHO-K1 KCNQ1, FluxOR thallium flux fluorescence; hits give high values | B-score at 10 µM | 1.3% of 310,000 active;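 active means compounds whose thallium flux B-score, printed positive for inhibition, exceeds three library SD while starting fluorescence stays within three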;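 further: channel opened by potassium depolarization with thallium stimulus after 20 min compound exposure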
hERG protect – shields human hERG channel from block by proarrhythmic agents; Q12809; CHO-hERG, FluxOR thallium flux, dofetilide IC70 present; activation (rescue from dofetilide block), less the hit threshold, % at 10 µM; 0.51% of 310,000 active; AID 1511;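 active means activation above the mean of controls blocked by dofetilide plus 5 SD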;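 further: thallium influx through hERG after potassium depolarization seen as dye fluorescence rise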
Kir21 inh – Kir2.1 (mouse) channel inhibition | P35561 | HEK293-Kir2.1, FluxOR thallium flux fluorescence; hits give low values | B-score at 10 µM | 0.85% of 310,000 active | AID 1672;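 active means fluorescence ratio B-score at or below minus 3 SD of library scores, with starting-brightness B-score within 2 SD, cut at about -4.2 in these data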;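 further: channel flux triggered by added potassium and thallium sulfate stimulus; B-score of peak minus minimum fluorescence over baseline after thallium stimulus; more negative B-score means stronger Kir2.1 block with less thallium influx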
Starred values were filed as active, the others as inactive; i = inactive; x = not tested or not shown. The list is not random: actives were taken first. Their share in the collection is about 3.7%.

SMILES	KCNQ1 pot	KCNK9 inh	KCNK3 block	KCNQ1 block	hERG protect	Kir21 inh
COc1ccc(C(C(=O)OCCN(C)C)c2ccccc2)cc1 (stereo unspecified)	i	-6.8*	i	i	-3	-1.3
CN1C/C(=C/c2ccccc2[N+](=O)[O-])C(=O)/C(=C\c2ccccc2[N+](=O)[O-])C1	x	x	i	x	x	x
CCC(C)n1c(SC(C)C#N)nc2ccccc2c1=O (stereo unspecified)	i	i	i	i	5.0*	-3.8
CC(C)C1=NN(C(=O)c2cccnc2)C(O)(C(F)(F)F)C1 (stereo unspecified)	i	i	i	i	-1	-1.4
CCc1ccccc1Nc1nc(N)nc(COC(=O)CCNS(=O)(=O)c2ccccc2)n1	i	-8.1*	i	i	-17	-0.03
COc1cccc(CN2CC(C(=O)NCCSc3nnnn3C)CCC2=O)c1 (stereo unspecified)	i	i	i	i	-8	-0.85
Cc1ccc(C(CNC(=O)Nc2ccc(Cl)cc2)N2CCN(C)CC2)cc1 (stereo unspecified)	i	i	i	i	-15	-0.83
NNC(=O)c1cc2c(N3CCC(Cc4ccccc4)CC3)ncnc2s1	i	i	i	6*	-22	0.99
COc1ccc(/C=C/C(=O)NCc2cccnc2)cc1	i	i	i	i	-2	-0.01
Oc1ccc(-c2csc(-c3ccccc3)n2)cc1O	i	i	i	i	-20	2.2
O=C(CCCOc1cccc(Br)c1)NCCOc1ccccc1	i	i	i	i	-6	2.1
CC(=O)N[C@H]1[C@H]([C@H](O)[C@H](O)CO)O[C@](O)(C(=O)O)C[C@@H]1O	x	x	i	x	x	x
Oc1[nH]c2ccccc2c1N=Nc1ccccn1	x	x	i	x	x	x
COc1ccc(Nc2cc(C)c3ccc(O)cc3n2)cc1	i	i	i	i	-21	-4.7*
COc1ccccc1/C=C1\SC(=S)N(CCC(=O)NCCCn2ccnc2)C1=O	i	i	i	i	-7	-4.5*
Cn1nnnc1Sc1ncnc2scc(-c3cccs3)c12	x	x	i	x	x	x
CCCN(CCC)C1=N/C(=C\c2ccco2)C(=O)N1c1ccccc1	i	-7.7*	i	i	-5	-2.1
Cc1ccc(C(C)C)c(OCCCN2C(=O)NC(C)(C)C2=O)c1	i	i	i	i	-15	-2.5
CC1(C)CC2CC(C)(CN2C(=S)NC(=O)c2ccccc2Cl)C1 (stereo unspecified)	27*	i	i	i	39*	0.29
O/N=C/c1cc(Cl)ccc1OCc1cccc2ccccc12	i	-11*	x	7*	-10	-0.97
OC(CNCC1CCCO1)Cn1c2ccc(Cl)cc2c2cc(Cl)ccc21 (stereo unspecified)	i	i	i	i	-32	-5.4*
N#Cc1ccc(CSc2nnc(-c3ccccc3)n2Cc2ccco2)cc1	i	i	i	i	-6	-1.7
Cc1ccc(C(=O)Cn2c(N3CCOCC3)nc3c2c(=O)n(C)c(=O)n3C)cc1	i	i	i	i	5.0*	1.7
Nn1c(SCC(=O)Nc2ccc(F)cc2)nnc1C1CCCCC1	i	i	i	i	4.9*	0.07
CCN(C(=O)COC(=O)CCC(=O)c1ccc(Cl)cc1)c1c(N)n(Cc2ccccc2)c(=O)[nH]c1=O	x	x	i	x	x	x
SMILES	KCNQ1 pot	KCNK9 inh	KCNK3 block	KCNQ1 block	hERG protect	Kir21 inh
COc1ccc(S(=O)(=O)Nc2nc3ccccc3nc2Nc2ccc3c(c2)OCO3)cc1	i	i	x	i	-10	-0.46
Cc1ccc(N=Cc2cc(Cl)cc(Cl)c2O)nc1	17*	i	i	i	5.3*	0.14
COc1ccc(/C=N/N(Cc2ccccc2)c2ccccc2)cc1O	i	i	i	6*	-19	0.69
O=C(Nc1ccccc1)Nc1cccc(C(F)(F)F)c1	i	i	i	i	-7	0.38
Cc1ccc(NC(=O)CN2C(=O)S/C(=C/c3ccc(-c4cc(C(=O)O)ccc4C)o3)C2=O)cc1C	i	i	i	i	-2	-1.2
COc1cccc(C(=O)NCC2(c3ccc(OC)c(OC)c3)CCCC2)c1	i	i	i	i	-1	-0.4
O=C(Nc1ccc(Cl)cc1N1CCOCC1)C1CCCO1 (stereo unspecified)	i	i	i	i	-4	-1.2
Cc1ccccc1NC(=O)CN1C(=O)S/C(=C\c2ccc(-c3cccc(C(=O)O)c3C)o2)C1=O	i	i	i	i	11*	-1
O=C(NC(=S)Nc1cccc(Cl)c1N1CCOCC1)c1cccs1	i	i	i	i	17*	-0.05
CCOc1ccc(NC(=O)CSc2nnc(C3CC3)n2C2CC2)cc1	x	x	i	x	x	x
CCOC(=O)c1c(-c2ccccc2)c2cc(OC)ccc2n1CCCN(C)C	i	i	i	i	-5	-7*
COc1ccc(C(=O)C/C(=C\C(=O)c2ccc(C)cc2)c2ccccc2)cc1	i	i	i	6*	-13	-1.5
CCCCCn1c(NCc2ccco2)nc2ccccc21	i	i	i	i	-10	-4.5*
OC(COc1ccc(Cl)cc1Cl)CN1CCc2ccccc2C1 (stereo unspecified)	i	i	i	i	-10	-15*
O=C(CN(Cc1ccco1)C(=O)CNS(=O)(=O)c1ccc(F)cc1)NCc1ccco1	i	i	i	i	-2	-1.4
Cc1ccccc1Cc1c(C)nc2c(C(=O)NCc3ccc4c(c3)OCO4)cnn2c1C	i	i	i	i	-5	0.37
Cc1cccc(/C=C2/Sc3ccc(C(=O)NCCN4CCCC4)cc3NC2=O)c1	i	i	i	6*	-32	-2.8
Cc1cccc(SCC(=O)Nc2ccc3c(c2)OCCO3)c1	i	i	i	i	-7	-0.31
COc1ccccc1N1CCN(/N=C/c2cc(Br)ccc2F)CC1	i	i	i	9*	-3	0.01
Cc1ccc(S(=O)(=O)N2CCN=C2SCc2ccccc2)cc1	i	i	i	i	-5	-2
CC(=O)Nc1sc(C)c(C)c1C(=O)OCC(=O)NCc1ccc(F)cc1	x	x	i	x	x	x
CCCN(CCC)S(=O)(=O)c1ccc(C(=O)OCCN2C(=O)c3cccc4c(N5CCOCC5)ccc(c34)C2=O)cc1	i	i	i	10*	-18	-12
CC1CCC(NC(=O)c2cccc(S(=O)(=O)N3CCN(c4ccc(F)cc4)CC3)c2)CC1 (stereo unspecified)	i	i	i	i	-15	0.76
Cc1cc(C(=O)CCC(=O)N(C)CC(=O)Nc2c(Cl)cccc2Cl)c(C)s1	i	i	i	i	-7	-1.1
